Values after ≈ are worked out from the molar mass of the structure shown. Active and inactive are the calls of the source. No cut-off for these calls is given here.
Columns and labels:
Type in all cases: functional, cell-based
A549 = test: Cytotoxicity against human A549 cells after 72 hrs by sulforhodamine B assay; details: for EC50: A549, 72 h
Procedure, shortened: (§1)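 SRB assay following NCI procedure; 72 h continuous exposure. Cells grown at 37 °C, 5% CO2, humidified, in RPMI-1640 with 25 mM HEPES, 2% (w/v) sodium bicarbonate, 10% (v/v) FBS, 100 µg/mL kanamycin. Compounds from DMSO stocks, final DMSO ≤1% (v/v). EC50 (µg/mL, 50% cell-number reduction) interpolated from dose-response; triplicate tests; doxorubicin positive control.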

MCF7 = test: Cytotoxicity against human MCF7 cells after 72 hrs by sulforhodamine B assay; details: for EC50: MCF7, 72 h; procedure, shortened: as §1
KB = test: Cytotoxicity against human KB cells after 72 hrs by sulforhodamine B assay; procedure, shortened: as §1
[1] = Cytotoxicity against human KB-VIN cells after 72 hrs by sulforhodamine B assay; details: KBVIN; procedure, shortened: as §1

Compound | Activity (A549) | Activity (MCF7) | Activity (KB) | EC50 [1] [µg/mL] | EC50 (A549) [µg/mL] | EC50 (MCF7) [µg/mL] | EC50 (KB) [µg/mL]
COc1ccc2cc(/C=C/C(=O)O)c3cc(OC)c(OC)cc3c2c1 | inactive | inactive | inactive | 14.7 (≈ 43.5 µM) | – | – | –
COc1ccc2c3c(c4cc(OC)c(OC)cc4c2c1)CC1CCCN1C3 (racemic) [(+/-)-ANTOFINE] | – | – | – | 0.00083 (≈ 0.00228 µM) | 0.00016 (≈ 0.00044 µM) | 0.0045 (≈ 0.0124 µM) | 0.00043 (≈ 0.00118 µM)
COc1ccc2cc(/C=C/C(=O)N=[N+]=[N-])c3cc(OC)c(OC)cc3c2c1 | inactive | – | – | 9.36 (≈ 25.8 µM) | – | 8.29 (≈ 22.8 µM) | 13.5 (≈ 37.2 µM)
COc1ccc2c(c1)c1cc(OC)c(OC)cc1c1c[n+]3c(cc21)CCC3.[Cl-] [DEOXYPERGULARININE CHLORIDE] | – | – | – | 5.66 | 1.06 | 1.49 | 0.95
COc1ccc2c3c(c4cc(OC)c(OC)cc4c2c1)CN1CCCC1C3 (racemic) [(+/-)-DEOXYTYLOPHORININE] | – | – | – | 0.016 (≈ 0.044 µM) | 0.011 (≈ 0.0303 µM) | 0.043 (≈ 0.118 µM) | 0.023 (≈ 0.0633 µM)
COc1ccc2c(c1)c1cc(OC)c(OC)cc1c1cc3[n+](cc21)CCC3.[Br-] [DEHYDROANTOFINE BROMIDE] | – | – | – | 5.14 | 0.49 | 1.29 | 5.37
COc1ccc2c(c1)c1cc(OC)c(OC)cc1c1c[n+]3c(cc21)CCC3.[Br-] [DEOXYPERGULARININE BROMIDE] | – | – | – | 8.26 | 0.32 | 1.18 | 0.29
COc1ccc2c(c1)c1cc(OC)c(OC)cc1c1cc3[n+](cc21)CCC3.[Cl-] [DEHYDROANTOFINE CHLORIDE] | – | – | – | 0.33 | 0.73 | 1.72 | 0.93
COc1ccc2c3c(c4cc(OC)c(OC)cc4c2c1)C(=O)N1CCCC1C3 (stereo not given) | – | – | – | 1.16 (≈ 3.07 µM) | 1.15 (≈ 3.05 µM) | 2.14 (≈ 5.67 µM) | 1.39 (≈ 3.68 µM)
COc1ccc2c(c1)c1cc(OC)c(OC)cc1c1cc[nH]c(=O)c21 | inactive | inactive | inactive | 7.39 (≈ 22 µM) | – | – | –

— ChEMBL document CHEMBL1150332, “Total synthesis of phenanthroindolizidine alkaloids (+/-)-antofine, (+/-)-deoxypergularinine, and their dehydro congeners and evaluation of their cytotoxic activity” (Bioorg Med Chem, 2008)
